Test results taken from ChEMBL document CHEMBL1140728, “Synthesis and biological activity of human neuropeptide S analogues modified in position 2” (J Med Chem, 2008).
Non-standard residues stand in square brackets, D forms with d. Residues, ends and D or L forms follow the SMILES beside them. Phe(4-CF3) = N[C@@H](Cc1ccc(C(F)(F)F)cc1)C(=O)O; Bip = N[C@@H](Cc1ccc(-c2ccccc2)cc1)C(=O)O; Phe(4-Br) = N[C@@H](Cc1ccc(Br)cc1)C(=O)O; Phe(4-CN) = N#Cc1ccc(C[C@H](N)C(=O)O)cc1; Phe(4-Cl) = N[C@@H](Cc1ccc(Cl)cc1)C(=O)O; Phe(4-F) = N[C@@H](Cc1ccc(F)cc1)C(=O)O; Phe(4-I) = N[C@@H](Cc1ccc(I)cc1)C(=O)O; Phe(4-Me) = Cc1ccc(C[C@H](N)C(=O)O)cc1; 1Nal = N[C@@H](Cc1cccc2ccccc12)C(=O)O; Atc(2S) = N[C@@]1(C(=O)O)CCc2ccccc2C1; Phe(2-Me) = Cc1ccccc1C[C@H](N)C(=O)O; Cha = N[C@@H](CC1CCCCC1)C(=O)O; Aic = NC1(C(=O)O)Cc2ccccc2C1; Nphe = O=C(O)CNCc1ccccc1

Tests used:
[1] = molecular target: T1, Neuropeptide S receptor (Mus musculus) (UniProt Q8BZP8); experiment: Agonist activity at mouse recombinant NPS receptor expressed in HEK293 cells assessed as intracellular calcium mobilization relative to baseline; format: functional, cell-based
T1 sequence (whole entry): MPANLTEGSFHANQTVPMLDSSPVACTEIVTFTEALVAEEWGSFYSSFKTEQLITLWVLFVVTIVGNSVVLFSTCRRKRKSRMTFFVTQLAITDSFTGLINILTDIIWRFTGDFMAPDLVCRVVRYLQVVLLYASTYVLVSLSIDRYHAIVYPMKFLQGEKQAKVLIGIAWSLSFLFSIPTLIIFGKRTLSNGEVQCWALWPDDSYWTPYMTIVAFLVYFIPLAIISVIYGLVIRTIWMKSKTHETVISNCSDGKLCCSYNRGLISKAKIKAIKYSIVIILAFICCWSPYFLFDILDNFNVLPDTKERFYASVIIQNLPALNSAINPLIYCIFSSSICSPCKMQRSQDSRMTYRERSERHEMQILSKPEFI
Summary of the method: (§1)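 HEK293 cells stably expressing mouse NPSR, kept in DMEM with 10% FBS, 2 mM L-glutamine and hygromycin (100 mg/L), were seeded at 50 000 cells/well. Next day they were loaded with Fluo-4 AM (3 µmol), probenecid (2.5 mmol) and 0.01% pluronic acid for 30 min at 37 °C. Agonist dilutions in HBSS/HEPES with 0.02% BSA were added, and FlexStation II fluorescence was read at 22 °C.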

Neuropeptide S receptor = molecular target: T2, Neuropeptide S receptor (Mus musculus, UniProt Q8BZP8); experiment: Agonist activity at mouse recombinant NPS receptor expressed in HEK293 cells assessed as intracellular calcium mobilization; format: functional, cell-based; summary of the method: as §1
T2 sequence (Q8BZP8 whole entry): T1 sequence (whole entry)

Compound	Emax [1] [%]	EC50 (Neuropeptide S receptor) [nM]
CSCC[C@H](NC(=O)CNC(=O)[C@@H](NC(=O)CNC(=O)[C@@H](NC(=O)CNC(=O)[C@H](CC(N)=O)NC(=O)[C@H](CCCNC(=N)N)NC(=O)[C@H](Cc1cccc2ccccc12)NC(=O)[C@@H](N)CO)C(C)C)[C@@H](C)O)C(=O)N[C@@H](CCCCN)C(=O)N[C@@H](CCCCN)C(=O)N[C@H](C(=O)N[C@@H](CO)C(=O)N[C@@H](Cc1ccccc1)C(=O)N[C@@H](CCC(N)=O)C(=O)N[C@@H](CCCNC(=N)N)C(=O)N[C@@H](C)C(=O)N[C@@H](CCCCN)C(=O)N[C@@H](CO)C(=O)O)[C@@H](C)O (H-S[1Nal]RNGVGTGMKKTSFQRAKS-OH)	232	1.95
CSCC[C@H](NC(=O)CNC(=O)[C@@H](NC(=O)CNC(=O)[C@@H](NC(=O)CNC(=O)[C@H](CC(N)=O)NC(=O)[C@H](CCCNC(=N)N)NC(=O)C1(NC(=O)[C@@H](N)CO)Cc2ccccc2C1)C(C)C)[C@@H](C)O)C(=O)N[C@@H](CCCCN)C(=O)N[C@@H](CCCCN)C(=O)N[C@H](C(=O)N[C@@H](CO)C(=O)N[C@@H](Cc1ccccc1)C(=O)N[C@@H](CCC(N)=O)C(=O)N[C@@H](CCCNC(=N)N)C(=O)N[C@@H](C)C(=O)N[C@@H](CCCCN)C(=O)N[C@@H](CO)C(=O)O)[C@@H](C)O (H-S[Aic]RNGVGTGMKKTSFQRAKS-OH)	211	33.9
CSCC[C@H](NC(=O)CNC(=O)[C@@H](NC(=O)CNC(=O)[C@@H](NC(=O)CNC(=O)[C@H](CC(N)=O)NC(=O)[C@H](CCCNC(=N)N)NC(=O)[C@]1(NC(=O)[C@@H](N)CO)CCc2ccccc2C1)C(C)C)[C@@H](C)O)C(=O)N[C@@H](CCCCN)C(=O)N[C@@H](CCCCN)C(=O)N[C@H](C(=O)N[C@@H](CO)C(=O)N[C@@H](Cc1ccccc1)C(=O)N[C@@H](CCC(N)=O)C(=O)N[C@@H](CCCNC(=N)N)C(=O)N[C@@H](C)C(=O)N[C@@H](CCCCN)C(=O)N[C@@H](CO)C(=O)O)[C@@H](C)O (H-S[Atc(2S)]RNGVGTGMKKTSFQRAKS-OH)	257	11.2
CSCC[C@H](NC(=O)CNC(=O)[C@@H](NC(=O)CNC(=O)[C@@H](NC(=O)CNC(=O)[C@H](CC(N)=O)NC(=O)[C@H](CCCNC(=N)N)NC(=O)[C@H](Cc1ccc(-c2ccccc2)cc1)NC(=O)[C@@H](N)CO)C(C)C)[C@@H](C)O)C(=O)N[C@@H](CCCCN)C(=O)N[C@@H](CCCCN)C(=O)N[C@H](C(=O)N[C@@H](CO)C(=O)N[C@@H](Cc1ccccc1)C(=O)N[C@@H](CCC(N)=O)C(=O)N[C@@H](CCCNC(=N)N)C(=O)N[C@@H](C)C(=O)N[C@@H](CCCCN)C(=O)N[C@@H](CO)C(=O)O)[C@@H](C)O (H-S[Bip]RNGVGTGMKKTSFQRAKS-OH)	170	20
CSCC[C@H](NC(=O)CNC(=O)[C@@H](NC(=O)CNC(=O)[C@@H](NC(=O)CNC(=O)[C@H](CC(N)=O)NC(=O)[C@H](CCCNC(=N)N)NC(=O)[C@H](CC1CCCCC1)NC(=O)[C@@H](N)CO)C(C)C)[C@@H](C)O)C(=O)N[C@@H](CCCCN)C(=O)N[C@@H](CCCCN)C(=O)N[C@H](C(=O)N[C@@H](CO)C(=O)N[C@@H](Cc1ccccc1)C(=O)N[C@@H](CCC(N)=O)C(=O)N[C@@H](CCCNC(=N)N)C(=O)N[C@@H](C)C(=O)N[C@@H](CCCCN)C(=O)N[C@@H](CO)C(=O)O)[C@@H](C)O (H-S[Cha]RNGVGTGMKKTSFQRAKS-OH)	221	1.35
CSCC[C@H](NC(=O)CNC(=O)[C@@H](NC(=O)CNC(=O)[C@@H](NC(=O)CNC(=O)[C@H](CC(N)=O)NC(=O)[C@H](CCCNC(=N)N)NC(=O)CN(Cc1ccccc1)C(=O)[C@@H](N)CO)C(C)C)[C@@H](C)O)C(=O)N[C@@H](CCCCN)C(=O)N[C@@H](CCCCN)C(=O)N[C@H](C(=O)N[C@@H](CO)C(=O)N[C@@H](Cc1ccccc1)C(=O)N[C@@H](CCC(N)=O)C(=O)N[C@@H](CCCNC(=N)N)C(=O)N[C@@H](C)C(=O)N[C@@H](CCCCN)C(=O)N[C@@H](CO)C(=O)O)[C@@H](C)O (H-S[Nphe]RNGVGTGMKKTSFQRAKS-OH)	246	15.5

Other lines, results leading:

Emax [1] [%]	EC50 (Neuropeptide S receptor) [nM]	Compound
222	1.86	CSCC[C@H](NC(=O)CNC(=O)[C@@H](NC(=O)CNC(=O)[C@@H](NC(=O)CNC(=O)[C@H](CC(N)=O)NC(=O)[C@H](CCCNC(=N)N)NC(=O)[C@H](Cc1ccccc1C)NC(=O)[C@@H](N)CO)C(C)C)[C@@H](C)O)C(=O)N[C@@H](CCCCN)C(=O)N[C@@H](CCCCN)C(=O)N[C@H](C(=O)N[C@@H](CO)C(=O)N[C@@H](Cc1ccccc1)C(=O)N[C@@H](CCC(N)=O)C(=O)N[C@@H](CCCNC(=N)N)C(=O)N[C@@H](C)C(=O)N[C@@H](CCCCN)C(=O)N[C@@H](CO)C(=O)O)[C@@H](C)O (H-S[Phe(2-Me)]RNGVGTGMKKTSFQRAKS-OH)
309	0.646	CSCC[C@H](NC(=O)CNC(=O)[C@@H](NC(=O)CNC(=O)[C@@H](NC(=O)CNC(=O)[C@H](CC(N)=O)NC(=O)[C@H](CCCNC(=N)N)NC(=O)[C@H](Cc1ccc(Br)cc1)NC(=O)[C@@H](N)CO)C(C)C)[C@@H](C)O)C(=O)N[C@@H](CCCCN)C(=O)N[C@@H](CCCCN)C(=O)N[C@H](C(=O)N[C@@H](CO)C(=O)N[C@@H](Cc1ccccc1)C(=O)N[C@@H](CCC(N)=O)C(=O)N[C@@H](CCCNC(=N)N)C(=O)N[C@@H](C)C(=O)N[C@@H](CCCCN)C(=O)N[C@@H](CO)C(=O)O)[C@@H](C)O (H-S[Phe(4-Br)]RNGVGTGMKKTSFQRAKS-OH)
286	2.57	CSCC[C@H](NC(=O)CNC(=O)[C@@H](NC(=O)CNC(=O)[C@@H](NC(=O)CNC(=O)[C@H](CC(N)=O)NC(=O)[C@H](CCCNC(=N)N)NC(=O)[C@H](Cc1ccc(C(F)(F)F)cc1)NC(=O)[C@@H](N)CO)C(C)C)[C@@H](C)O)C(=O)N[C@@H](CCCCN)C(=O)N[C@@H](CCCCN)C(=O)N[C@H](C(=O)N[C@@H](CO)C(=O)N[C@@H](Cc1ccccc1)C(=O)N[C@@H](CCC(N)=O)C(=O)N[C@@H](CCCNC(=N)N)C(=O)N[C@@H](C)C(=O)N[C@@H](CCCCN)C(=O)N[C@@H](CO)C(=O)O)[C@@H](C)O (H-S[Phe(4-CF3)]RNGVGTGMKKTSFQRAKS-OH)
296	3.31	CSCC[C@H](NC(=O)CNC(=O)[C@@H](NC(=O)CNC(=O)[C@@H](NC(=O)CNC(=O)[C@H](CC(N)=O)NC(=O)[C@H](CCCNC(=N)N)NC(=O)[C@H](Cc1ccc(C#N)cc1)NC(=O)[C@@H](N)CO)C(C)C)[C@@H](C)O)C(=O)N[C@@H](CCCCN)C(=O)N[C@@H](CCCCN)C(=O)N[C@H](C(=O)N[C@@H](CO)C(=O)N[C@@H](Cc1ccccc1)C(=O)N[C@@H](CCC(N)=O)C(=O)N[C@@H](CCCNC(=N)N)C(=O)N[C@@H](C)C(=O)N[C@@H](CCCCN)C(=O)N[C@@H](CO)C(=O)O)[C@@H](C)O (H-S[Phe(4-CN)]RNGVGTGMKKTSFQRAKS-OH)
298	0.708	CSCC[C@H](NC(=O)CNC(=O)[C@@H](NC(=O)CNC(=O)[C@@H](NC(=O)CNC(=O)[C@H](CC(N)=O)NC(=O)[C@H](CCCNC(=N)N)NC(=O)[C@H](Cc1ccc(Cl)cc1)NC(=O)[C@@H](N)CO)C(C)C)[C@@H](C)O)C(=O)N[C@@H](CCCCN)C(=O)N[C@@H](CCCCN)C(=O)N[C@H](C(=O)N[C@@H](CO)C(=O)N[C@@H](Cc1ccccc1)C(=O)N[C@@H](CCC(N)=O)C(=O)N[C@@H](CCCNC(=N)N)C(=O)N[C@@H](C)C(=O)N[C@@H](CCCCN)C(=O)N[C@@H](CO)C(=O)O)[C@@H](C)O (H-S[Phe(4-Cl)]RNGVGTGMKKTSFQRAKS-OH)
291	1.1	CSCC[C@H](NC(=O)CNC(=O)[C@@H](NC(=O)CNC(=O)[C@@H](NC(=O)CNC(=O)[C@H](CC(N)=O)NC(=O)[C@H](CCCNC(=N)N)NC(=O)[C@H](Cc1ccc(F)cc1)NC(=O)[C@@H](N)CO)C(C)C)[C@@H](C)O)C(=O)N[C@@H](CCCCN)C(=O)N[C@@H](CCCCN)C(=O)N[C@H](C(=O)N[C@@H](CO)C(=O)N[C@@H](Cc1ccccc1)C(=O)N[C@@H](CCC(N)=O)C(=O)N[C@@H](CCCNC(=N)N)C(=O)N[C@@H](C)C(=O)N[C@@H](CCCCN)C(=O)N[C@@H](CO)C(=O)O)[C@@H](C)O (H-S[Phe(4-F)]RNGVGTGMKKTSFQRAKS-OH)
243	1.78	CSCC[C@H](NC(=O)CNC(=O)[C@@H](NC(=O)CNC(=O)[C@@H](NC(=O)CNC(=O)[C@H](CC(N)=O)NC(=O)[C@H](CCCNC(=N)N)NC(=O)[C@H](Cc1ccc(I)cc1)NC(=O)[C@@H](N)CO)C(C)C)[C@@H](C)O)C(=O)N[C@@H](CCCCN)C(=O)N[C@@H](CCCCN)C(=O)N[C@H](C(=O)N[C@@H](CO)C(=O)N[C@@H](Cc1ccccc1)C(=O)N[C@@H](CCC(N)=O)C(=O)N[C@@H](CCCNC(=N)N)C(=O)N[C@@H](C)C(=O)N[C@@H](CCCCN)C(=O)N[C@@H](CO)C(=O)O)[C@@H](C)O (H-S[Phe(4-I)]RNGVGTGMKKTSFQRAKS-OH)
317	0.676	CSCC[C@H](NC(=O)CNC(=O)[C@@H](NC(=O)CNC(=O)[C@@H](NC(=O)CNC(=O)[C@H](CC(N)=O)NC(=O)[C@H](CCCNC(=N)N)NC(=O)[C@H](Cc1ccc(C)cc1)NC(=O)[C@@H](N)CO)C(C)C)[C@@H](C)O)C(=O)N[C@@H](CCCCN)C(=O)N[C@@H](CCCCN)C(=O)N[C@H](C(=O)N[C@@H](CO)C(=O)N[C@@H](Cc1ccccc1)C(=O)N[C@@H](CCC(N)=O)C(=O)N[C@@H](CCCNC(=N)N)C(=O)N[C@@H](C)C(=O)N[C@@H](CCCCN)C(=O)N[C@@H](CO)C(=O)O)[C@@H](C)O (H-S[Phe(4-Me)]RNGVGTGMKKTSFQRAKS-OH)
